# Reference: ChEMBL document CHEMBL2311247, “Antimicrobial activity of various 4- and 5-substituted 1-phenylnaphthalenes” (2013)
# Active and inactive are the calls of the source. The calls are words filed in the database; no cut-off is given here.
# Experiments:
# Enterococcus faecalis [1] = experiment: Antibacterial activity against vancomycin-sensitive Enterococcus faecalis ATCC 19433 assessed as growth inhibition after 24 hrs by CLSI broth microdilution method; format: functional; details: ATCC 19433, 24 h
# In short: (§1)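 Run per CLSI broth microdilution. Log-phase E. faecalis at 10⁵ CFU/mL in brain-heart infusion broth with 2-fold serial dilutions (64 to 0.031 µg/mL), incubated aerobically 24 h at 37 °C. Growth is measured by OD₆₀₀, and MIC is the lowest concentration inhibiting growth by ≥90%.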
# Enterococcus faecalis [2] = experiment: Antibacterial activity against vancomycin-resistant Enterococcus faecalis ATCC 51575 assessed as growth inhibition after 24 hrs by CLSI broth microdilution method; format: functional; details: ATCC 51575, 24 h; in short: as §1
# Staphylococcus aureus [3] = experiment: Antibacterial activity against methicillin-resistant Staphylococcus aureus ATCC 33591 assessed as growth inhibition after 24 hrs by CLSI broth microdilution method; format: functional; details: ATCC 33591, 24 h
# In short: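 CLSI broth microdilution. Log-phase bacteria at 10⁵ CFU/mL are added to 2-fold serial dilutions from 64 to 0.031 µg/mL in cation-adjusted Mueller-Hinton broth with 2% NaCl. Plates are incubated aerobically for 24 h at 37 °C and growth is read as OD₆₀₀. MIC is the lowest concentration giving ≥90% growth inhibition.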
# Staphylococcus aureus [4] = experiment: Antibacterial activity against methicillin-sensitive Staphylococcus aureus 8325-4 assessed as growth inhibition after 24 hrs by CLSI broth microdilution method; format: functional; details: 8325-4, 24 h
# In short: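 MSSA strain 8325-4; log-phase inoculum at 10⁵ CFU/mL. 2-fold serial dilutions, 64 to 0.031 µg/mL, in cation-adjusted Mueller-Hinton broth. Aerobic incubation, 24 h, 37 °C. Growth read as OD₆₀₀. MIC is the lowest concentration giving ≥90% growth inhibition.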
# [5] = target: T1, Cell division protein FtsZ (Staphylococcus aureus) (UniProt P0A031); experiment: Stimulation of Staphylococcus aureus ATCC 33591-D FtsZ polymerization expressed in Escherichia coli BL21 (DE3) assessed as inhibition of FtsZ Z-ring formation at 40 ug/mL measured for 300 mins by microtiter plate-based turbidity assay
# T1 sequence (whole entry): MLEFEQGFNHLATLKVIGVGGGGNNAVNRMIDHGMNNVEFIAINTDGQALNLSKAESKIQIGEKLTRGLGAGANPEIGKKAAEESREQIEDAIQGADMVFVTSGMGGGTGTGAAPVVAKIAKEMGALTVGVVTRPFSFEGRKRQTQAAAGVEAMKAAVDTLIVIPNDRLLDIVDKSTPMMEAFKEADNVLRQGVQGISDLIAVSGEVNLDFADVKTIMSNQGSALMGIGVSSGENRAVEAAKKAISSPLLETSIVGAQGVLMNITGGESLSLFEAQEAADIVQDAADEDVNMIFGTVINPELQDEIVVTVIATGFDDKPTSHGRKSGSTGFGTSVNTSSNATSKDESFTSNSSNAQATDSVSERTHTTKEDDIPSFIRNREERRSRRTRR
# In short: (§2)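 SaFtsZ expressed in E. coli BL21 (DE3) under 1 mM IPTG induction for 3 h at 37 °C. Purified by MonoQ anion exchange then Superdex-200, about 90% pure. Turbidity assay at 25 °C in 50 mM Tris·HCl pH 7.4, 50 mM KCl, 2 mM magnesium acetate, 1 mM GTP. Compound at 40 µg/mL. Reaction started with 10 µM protein (final). A₃₄₀ monitored continuously for 300 min.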
# [6] = target: T1, Cell division protein FtsZ (Staphylococcus aureus); experiment: Stimulation of Staphylococcus aureus ATCC 33591-D FtsZ polymerization expressed in Escherichia coli BL21 (DE3) assessed as inhibition of FtsZ Z-ring formation at 40 ug/mL by microtiter plate-based turbidity assay; details: TDE = time-dependent effect; in short: as §2
SMILES,MIC (Enterococcus faecalis [1]) [µg/mL],MIC (Enterococcus faecalis [2]) [µg/mL],MIC (Staphylococcus aureus [3]) [µg/mL],MIC (Staphylococcus aureus [4]) [µg/mL],inhibition [5],inhibition [6]
CC(C)(C)c1ccc(-c2cccc3c(CN)cccc23)cc1,8,8,4,4,–,–
CC(C)(C)c1ccc(-c2ccc(CN=C(N)N)c3ccccc23)cc1,2,2,2,2,–,–
COc1cc(C(F)(F)F)ccc1-c1cccc2c(CCN)cccc12,8,8,16,8,–,–
CC(C)(C)c1ccc(-c2cccc3c(CCN=C(N)N)cccc23)cc1,2,2,2,1,–,–
COc1ccc2c(c[n+](C)c3c4cc5c(cc4ccc23)OCO5)c1OC [CHELERYTHRINE],32,32,4,4,–,–
CC(C)(C)c1ccc(-c2ccc(CN)c3ccccc23)cc1,8,8,8,4,–,–
CC(C)(C)c1ccc(-c2ccc(CCN)c3ccccc23)cc1,4,4,4,4,–,–
CC(C)(C)c1ccc(-c2cccc3c(CCN)cccc23)cc1,2,4,4,2,inactive,tde
NCCc1cccc2c(-c3ccc(C(F)(F)F)cc3O)cccc12,16,16,16,8,–,–
NC(N)=NCc1cccc2c(-c3ccc(C(F)(F)F)cc3)cccc12,8,16,8,2,–,–
CC(C)(C)c1ccc(-c2cccc3c(CC(=N)N)cccc23)cc1,4,8,4,4,–,–
NC(N)=NCc1cccc2c(-c3ccc(Br)cc3)cccc12,8,8,8,2,–,–
CC(C)(C)c1ccc(-c2cccc3c(CN=C(N)N)cccc23)cc1,2,4,2,0.5,inactive,tde
Cc1onc(-c2ccccc2)c1C(=O)N[C@@H]1C(=O)N2[C@@H]1SC(C)(C)[C@@H]2C(=O)O [OXACILLIN],8,> 64,> 64,0.06,–,–
C[n+]1cc2c3c(ccc2c2ccc4cc5c(cc4c21)OCO5)OCO3 [SANGUINARIUM],8,16,2,2,–,–
N=C(N)Cc1cccc2c(-c3ccc(C(F)(F)F)cc3)cccc12,4,8,8,4,–,–
COc1cc(C(F)(F)F)ccc1-c1cccc2c(CN=C(N)N)cccc12,4,4,8,2,–,–
COc1cc(C(F)(F)F)ccc1-c1cccc2c(CCN=C(N)N)cccc12,4,4,8,2,–,–
NC(N)=NCCc1cccc2c(-c3ccc(C(F)(F)F)cc3)cccc12,4,4,4,1,–,–
CC(C)(C)c1ccc(-c2ccc(CCN=C(N)N)c3ccccc23)cc1,2,4,4,2,–,–
CN(C)[C@@H]1C(O)=C(C(N)=O)C(=O)[C@@]2(O)C(O)=C3C(=O)c4c(O)cccc4[C@@](C)(O)[C@H]3C[C@@H]12 [TETRACYCLINE],0.5,> 64,64,0.06,–,–
CCC[C@@H]1C[C@@H](C(=O)N[C@@H]([C@H]2O[C@H](SC)[C@H](O)[C@@H](O)[C@H]2O)[C@H](C)Cl)N(C)C1 [CLINDAMYCIN],2,> 64,> 64,0.03,–,–
CC[C@H]1OC(=O)[C@H](C)[C@@H](O[C@H]2C[C@@](C)(OC)[C@@H](O)[C@H](C)O2)[C@H](C)[C@@H](O[C@@H]2O[C@H](C)C[C@H](N(C)C)[C@H]2O)[C@](C)(O)C[C@@H](C)C(=O)[C@H](C)[C@@H](O)[C@]1(C)O [ERYTHROMYCIN],1,> 64,> 64,0.13,–,–
NC(N)=NCc1cccc2c(-c3ccc(Cl)cc3)cccc12,8,8,8,2,–,–
NC(N)=NCc1cccc2c(-c3ccc(C4CC4)cc3)cccc12,8,8,8,1,–,–
CN[C@H](CC(C)C)C(=O)N[C@H]1C(=O)N[C@@H](CC(N)=O)C(=O)N[C@H]2C(=O)N[C@H]3C(=O)N[C@H](C(=O)N[C@H](C(=O)O)c4cc(O)cc(O)c4-c4cc3ccc4O)[C@H](O)c3ccc(c(Cl)c3)Oc3cc2cc(c3O[C@@H]2O[C@H](CO)[C@@H](O)[C@H](O)[C@H]2O[C@H]2C[C@](C)(N)[C@H](O)[C@H](C)O2)Oc2ccc(cc2Cl)[C@H]1O [VANCOMYCIN],1,> 64,–,–,–,–
